M1 ag = M1 muscarinic receptor agonism; CHO-M1 cells, Fluo-4 calcium fluorescence, agonist mode; stronger effect = higher value; B-score at 10 µM; actives 3% (n = 64,000); AID 626;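 active = fluorescence rise, raw or as B-score row- and column-corrected plate score, outside the 99.7% band of its plate's samples, either direction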
M1 antag = M1 muscarinic receptor (rat) antagonism; P08482; CHO-M1 cells, Fluo-4 calcium, ACh EC80 antagonist mode; stronger effect = lower value; B-score at 10 µM; actives 3.4% (n = 64,000);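 active = calcium fluorescence response, raw or row-and-column corrected B-score, differing from the plate sample mean either way at a set confidence level, mostly lower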
WNV NS2B-NS3 inh = blocks West Nile virus NS2B-NS3 protease activity; P06935; WNV NS2B-NS3 protease, fluorogenic substrate Ex360/Em465; stronger effect = lower value; z-score (test concentration not listed); actives 0.18% (n = 65,000); AID 577; in the data active = z-score below about -3
Target sequence (P06935 1371-1501 limits assumed): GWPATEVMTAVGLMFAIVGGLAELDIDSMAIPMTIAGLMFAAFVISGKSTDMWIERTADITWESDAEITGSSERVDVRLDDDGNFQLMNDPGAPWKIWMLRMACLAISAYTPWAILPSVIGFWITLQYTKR
Target sequence (P06935 1502-1679 limits assumed): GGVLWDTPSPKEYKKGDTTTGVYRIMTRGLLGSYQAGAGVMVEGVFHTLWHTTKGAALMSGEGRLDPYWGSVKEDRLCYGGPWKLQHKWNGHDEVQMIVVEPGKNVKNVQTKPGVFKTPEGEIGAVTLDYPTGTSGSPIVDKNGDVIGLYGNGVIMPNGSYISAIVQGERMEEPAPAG
AP ELISA ortho = orthogonal test for alternative complement pathway inhibitors. AID 1235. Human serum alternative complement pathway, LPS-coated ELISA, C3 deposition; tested in compound mixtures. actives 0.08% (n = 62,000). inhibition, % at 5 µM;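 active = inhibition above 30% in each of the two pooled mixtures holding the compound, so the lower value exceeds 30%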;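 note: 0% = serum in Mg-EGTA without compound and 100% = EDTA serum blank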
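Medium: diluted human serum in Mg2+-EGTA GVB++. Assay system: human serum complement alternative pathway, C3 deposition onto LPS. Also added: Plate-bound LPS. Technique: Anti-C3 ELISA, OD 450 nm. Measure: percent inhibition. Incubation: 1 h at 37 °C. Dosing: 5 µM each compound, pools of ten, 50 µM per pool.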
Ecoli tolC = growth inhibitors of E. coli BW25113 tolC mutant | growth inhibition, % at 10 µM (by protocol) | actives 2.2% (n = 65,000) | AID 573 | OD615;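 active = growth inhibition at or above a cutoff equal to the mean over every tested compound plus 3 SD, cut at about 60% in these data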;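 note: growth measured after 20 h incubation at 37 °C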
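Test system: tolC-deleted E. coli BW25113; medium: LB with kanamycin 50 µg/mL; compound: single-point testing at 10 µM; incubation: 20 h compound exposure of bacteria at 37 °C; signal: OD at 615 nm; evaluation: growth inhibition in percent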
E coli WT exp = E. coli BW25113 growth inhibition, expanded screen. growth inhibition, % at 100 µM. actives 0.15% (n = 98,000). OD600 absorbance;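 active = growth inhibition above about 50% at one test dose, limit read from the data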;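 note: growth measured after 20 h incubation at 37 °C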
An asterisk follows results filed as active; x = no result shown. Most compounds without a hit are left out; they make up all but 5.2% or so of the library.

SMILES	M1 ag	M1 antag	WNV NS2B-NS3 inh	AP ELISA ortho	Ecoli tolC	E coli WT exp
O=C(CCNc1cc(Cl)cc(Cl)c1)c1ccco1	-0.388	0	0.16	-4.0	85.5*	27.0
CCC(=O)N1CCN(c2ccc(NC(=O)c3ccc(-c4ccccc4)cc3)cc2)CC1	x	x	x	x	x	-6.0
N#CC(C#N)=c1ccc2c(c1)N1C3=C(CCCC3)CC3CCCCC31N=2 (stereo not given)	2.83	-1.09	1.39	4.5	82.5*	-34.0
COc1ccc(S(=O)(=O)Nc2ccccc2C(=O)NCc2ccco2)cc1Br	-1.69	-0.88	-0.46	11.8	83.2*	4.0
O=C(OC1CCc2ccccc2C1=O)c1ccccc1O (stereo not given)	-0.517	-0.0885	0.08	4.4	68.0*	6.0
O=C(NCCCN1CCOCC1)NC12CC3CC(CC(C3)C1)C2	0.536	0.022	-1.28	11.7	-9.6	-4.0
CCCN(CCC)c1nc(NC2CCN(C(=O)OCC)CC2)nc(OC)n1	-0.328	-0.199	-0.5	24.0	80.8*	-9.0
O=S(=O)(N1CCCCC1)n1c(Cc2ccccc2)nc2ccccc21	-0.876	0.0056	-0.15	2.9	100.0*	2.0
O=C(O)/C=C/C(=O)Nc1ccccc1-c1ccccc1	x	x	x	x	x	-4.0
Oc1ccc(CNc2ccccc2)c2cccnc12	0.105	-0.336	2.17	5.6	-4.6	3.0
CCCn1c(=O)c(C(=O)Nc2c(C)n(C)n(-c3ccccc3)c2=O)c(O)c2ccccc21	-0.0127	-11.2*	-0.8	-3.5	-2.5	x
O=C(c1ccc(COc2ccccc2Cl)o1)N1CCN(c2ccccc2)CC1	0.373	2	-0.07	9.4	83.7*	-26.0
O=C(c1noc2c1CCc1ccccc1-2)N1CCOCC1	-0.123	0.323	1.65	11.7	-23.5	4.0
Cc1cccc(NC(=O)CCN2CCOCC2)c1	x	x	-0.31	38.3*	-25.4	5.0
Cc1ccc(-c2c3c(=O)n(C)c(=O)n(C)c3c3nnc4ccccc4n23)cc1	1.43	-1.39	0.13	5.2	-8.9	x
COc1ccccc1-n1c(SCC(=O)N2CCOCC2)nc(O)c(Cc2ccccc2)c1=O	-0.512	0.00961	-8.64*	-1.1	0.3	0.0
Cc1onc(-c2ccccc2Cl)c1C(=O)Nc1sc2c(c1C#N)CCC2	-0.682	-0.248	0.52	1.1	82.9*	-19.0
CC1CCCC(NC(=O)COC(=O)Cc2ccsc2)C1C (stereo not given)	x	x	x	x	x	-8.0
COc1cccc(N=Cc2ccc(O)cc2O)c1	2.25*	-0.00157	0.25	-3.7	9.3	6.0
NC(=O)NC(Cc1ccccc1)c1ccccc1 (stereo not given)	2.26*	-0.243	0.36	5.8	-17.2	7.0
COC(=O)c1ccc2c(=O)n(Cc3ccc4c(c3)OCO4)c(SCC(=O)N3CCCC3)nc2c1	-1.73	0.157	1.14	4.5	0.8	x
c1ccc(CC2CCN(c3nc(N4CCOCC4)nc(N4CCOCC4)n3)CC2)cc1	-0.431	-0.271	0.38	25.8	5.8	x
CC(=O)Nc1ccc(S(=O)(=O)NCCC(=O)NCCc2ccc(F)cc2)cc1	x	x	x	x	x	2.0
CCC(C)COC(=O)C(C#N)c1nc2ccccc2nc1N1CCCCC1 (stereo not given)	1.55	-0.101	0.000251	-10.2	15.2	-18.0
CC1Cc2ccccc2N1C(=O)Cn1c(=O)oc2cc(S(=O)(=O)NC3CCCC3)ccc21 (stereo not given)	-0.257	-1.11	1.21	8.1	73.8*	-13.0
SMILES	M1 ag	M1 antag	WNV NS2B-NS3 inh	AP ELISA ortho	Ecoli tolC	E coli WT exp
CCCC(=O)Nc1ccc(C(=O)N/N=C2\CC(=O)CC(C)(C)C2)cc1	x	x	x	x	x	3.0
Cc1ccc(S(=O)(=O)N(Cc2ccccc2)Cc2ccco2)cc1	-0.293	-0.00182	-0.16	2.8	64.1*	15.0
COc1ccc(Oc2nc(C)cc(C)c2C#N)cc1	-0.522	-0.0456	-0.07	4.0	2.8	10.0
Cc1sc2nc(CN3CCOCC3)nc(NS(=O)(=O)c3ccccc3)c2c1C	x	x	x	x	x	-1.0
CCCCn1nnnc1NCc1cccnc1	0.0212	0.314	0.07	7.2	-6.8	6.0
CCOC(=O)c1ccc(Oc2nc(NC(C)(C)C)nc(N(C)C)n2)cc1	0.742	-0.301	0.14	7.5	65.9*	-12.0
CCOc1cc(C)c(C(C)C)cc1S(=O)(=O)N1CC(C)OC(C)C1 (stereo not given)	-0.191	-0.152	-0.96	11.8	68.1*	2.0

Source: PubChem BioAssay (several laboratories)
